What was measured:
rat EP4 receptor [1] = target: T1, rat EP4 receptor (Rattus norvegicus, UniProt P43114); experiment: cAMP production, rat EP4 receptor expressed in HEK293T cells; format: cell-based; conditions: read-out: rat EP4 receptor cAMP levels EC50; mean ± SEM
rat EP4 receptor [2] = target: T1, rat EP4 receptor; experiment: CRE-regulated SEAP reporter; format: cell-based
rat BMCs [3] = experiment: ALP enzyme activity in total rat bone marrow cell culture, day 9; format: cell-based; conditions: for change in ALP activity over vehicle treated cultures: doses ranging from 1 pM to 10 μM, once at plating
How it was run: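 Unfractionated BMCs from tibiae and femora of young or old female or male Sprague-Dawley rats, extruded into MEMα with 10% FCS and 50 μg/mL gentamicin, triturated and filtered. Plated at 1.8 × 10^5 cells/cm2 and dosed once at plating from 1000x ethanol stocks. Dex (10 nM final) added day 4. Day 9 lysis (Tris pH 8.4, ZnCl2, MgCl2, Triton X-100); pNPP, 405 nm; n = 8 wells; EC50 by non-linear regression.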

rat BMCs [4] = experiment: Adipogenesis assay, Oil Red O staining in BMC cultures; format: cell-based; conditions: 1μM, insulin and dexamethasone, day 12, versus vehicle
rat BMCs [5] = experiment: Osteoclastogenesis assay, TRAP-positive cells in BMC cultures; format: cell-based; conditions: for number of TRAP positive cells in the absence of exogenous M-CSF and RANKL: data not shown; for number of TRAP-positive cells: various doses, in the presence of 16 ng/mL RANKL and 16 ng/mL M-CSF, versus vehicle
rat BMCs [6] = experiment: Total adherent cell number in BMC cultures; format: cell-based; conditions: 1μM, days 5, 6, or 7, versus vehicle
rat BMCs [7] = experiment: ALP-positive colony area in BMC cultures; format: cell-based; conditions: 1μM, day 9, compared to vehicle
rat EP2 receptor [8] = target: T2, rat EP2 receptor (Rattus norvegicus, UniProt Q62928); experiment: cAMP production, rat EP2 receptor expressed in HEK293T cells; format: cell-based
T2 sequence (Q62928 whole entry): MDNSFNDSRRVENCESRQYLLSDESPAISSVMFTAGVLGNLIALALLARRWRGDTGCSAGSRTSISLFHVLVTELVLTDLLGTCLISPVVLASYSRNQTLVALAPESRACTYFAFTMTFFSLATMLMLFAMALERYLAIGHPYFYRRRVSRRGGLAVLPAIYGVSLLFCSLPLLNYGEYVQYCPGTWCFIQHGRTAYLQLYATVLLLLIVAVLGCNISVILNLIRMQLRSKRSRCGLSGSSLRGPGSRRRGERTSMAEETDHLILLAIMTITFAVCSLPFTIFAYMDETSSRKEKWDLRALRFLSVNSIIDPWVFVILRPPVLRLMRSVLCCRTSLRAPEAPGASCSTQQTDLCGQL

rat EP2 receptor [9] = target: T2, rat EP2 receptor; experiment: CRE-regulated SEAP reporter; format: cell-based
rat BMCs [10] = experiment: Bone phenotype marker gene expression in BMCs; format: cell-based; conditions: 1μM once at plating
How it was run: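 BMCs from young female rats dosed once at plating with 1μM test compound or 0.1% ethanol. Dex (10 nM final) added day 4. From day 7, fed every 3 days with medium containing ascorbic acid 100 μg/mL, dex 10 nM and βGP 10 mM. On set days, total RNA taken (n = 3 per time point), quantified at 260 nm, reverse transcribed, and analysed by SYBR Green qPCR.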

bacterial = conditions: in vitro safety test; ref Barrett et al., 2019; cited from earlier work
Half-life in rat plasma = format: in vitro ADME; conditions: 1 μM, 37°C
How it was run: (§1)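 Test compound at 1 μM in rat blood or plasma, 37°C, sampled at 0, 30, 60, 90 and 120 min. Quenched with acetonitrile, centrifuged, analyte peak areas read by HPLC-MS/MS.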

[11] = Half-life and intrinsic clearance in rat hepatocytes; format: in vitro ADME
How it was run: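 Incubated at 37°C with 0.7 million viable rat hepatocytes/mL, sampled at 0, 30, 60, 90 and 120 min. Each sample quenched with acetonitrile and centrifuged; analyte peak areas measured by HPLC-MS/MS to derive half-life and intrinsic clearance.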

[12] = system: non-EP prostanoids receptors (DP, FP, IP and TP); conditions: tested at 10 μM; ref Barrett et al., 2019; cited from earlier work
[13] = Chemical stability of KMN-159; format: physicochemical
human EP4 = human EP4 (Homo sapiens, UniProt P35408); conditions: read-out: human EP4 binding Ki; ref Barrett et al., 2019; cited from earlier work
Chain of human EP4 (P35408 whole entry): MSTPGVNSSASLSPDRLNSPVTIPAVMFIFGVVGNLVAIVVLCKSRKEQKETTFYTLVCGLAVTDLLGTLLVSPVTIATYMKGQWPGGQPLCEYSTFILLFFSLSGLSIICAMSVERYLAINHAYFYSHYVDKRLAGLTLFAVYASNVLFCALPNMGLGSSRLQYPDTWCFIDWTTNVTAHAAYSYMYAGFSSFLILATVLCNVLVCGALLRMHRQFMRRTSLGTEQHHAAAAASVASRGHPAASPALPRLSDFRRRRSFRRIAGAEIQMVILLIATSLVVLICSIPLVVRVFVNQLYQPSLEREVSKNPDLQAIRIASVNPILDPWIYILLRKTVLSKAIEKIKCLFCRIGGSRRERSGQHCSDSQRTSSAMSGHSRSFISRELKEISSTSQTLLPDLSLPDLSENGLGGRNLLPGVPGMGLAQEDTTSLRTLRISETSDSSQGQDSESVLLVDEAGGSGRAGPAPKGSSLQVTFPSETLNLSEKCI

[14] = in vitro safety test; ref Barrett et al., 2019; cited from earlier work
Half-life in rat blood = format: in vitro ADME; conditions: 1 μM, 37°C
How it was run: as §1

cells = experiment: Overt toxicity in cells; format: cell-based; conditions: except at a very high dose
rat BMCs [15] = experiment: Mineralization of BMC cultures; format: cell-based; conditions: 1μM, day 21, compared to vehicle
How it was run: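 Rat BMCs dosed at plating with 1μM test compound or 0.1% ethanol vehicle (n = 4 or 6 wells); in the short-exposure arm, 30 or 60 min suspension exposure. Dex added day 4; from day 7, osteogenic medium (ascorbic acid, dex, βGP) every 3 days. Day 21: fixed in 2% paraformaldehyde, stained with 5% AgNO3 plus UV, von Kossa-positive area per well quantified by imaging.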

cytochrome P450 = conditions: in vitro safety test; ref Barrett et al., 2019; cited from earlier work
[16] = in vitro safety test; ref Barrett et al., 2019; cited from earlier work; remark: listed apart in the source
human EP3 = conditions: read-out: human EP3 binding Ki; ref Barrett et al., 2019; cited from earlier work
[17] = Protein binding in rat plasma by equilibrium dialysis; format: in vitro ADME; conditions: 10 μM, equilibrium dialysis 4 hours 37°C
[18] = In vivo pharmacokinetics after intravenous dosing in rats; conditions: intravenous 0.5 mg/kg, male Sprague-Dawley rats
How it was run: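 Single intravenous dose of 0.5 mg/kg in 3 male Sprague-Dawley rats. Blood sampled up to 24 h post-dose; plasma levels measured by LC-MS/MS. Parameters calculated from the plasma concentration–time course by non-compartmental analysis.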

[19] = read-out: rat EP4 receptor CREB activation EC50, CRE-SEAP reporter, mean ± SEM

T1 sequence (P43114 whole entry): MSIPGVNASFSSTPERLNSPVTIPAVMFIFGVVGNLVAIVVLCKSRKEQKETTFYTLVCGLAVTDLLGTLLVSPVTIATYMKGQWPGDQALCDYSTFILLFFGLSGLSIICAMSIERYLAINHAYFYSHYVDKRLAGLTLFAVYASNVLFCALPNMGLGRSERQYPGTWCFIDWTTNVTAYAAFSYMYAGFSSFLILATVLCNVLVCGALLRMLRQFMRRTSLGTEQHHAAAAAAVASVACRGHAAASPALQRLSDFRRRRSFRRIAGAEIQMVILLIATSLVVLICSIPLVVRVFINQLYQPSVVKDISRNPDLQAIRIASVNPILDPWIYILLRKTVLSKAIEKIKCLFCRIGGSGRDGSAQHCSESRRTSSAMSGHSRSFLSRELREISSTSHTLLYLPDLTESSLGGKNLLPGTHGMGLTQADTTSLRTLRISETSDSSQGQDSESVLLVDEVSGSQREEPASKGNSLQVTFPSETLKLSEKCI

In the case of CCCCC[C@H](O)/C=C/[C@H]1CCC(=O)[C@@H]1CCCCCCC(=O)O [11-deoxy-PGE1, reference compound], the EC50 (rat EP4 receptor [1]) is reported as 1300 ± 240 pM and the EC50 (rat EP4 receptor [2]; [19]) is reported as 60 ± 12 pM.
With CCC#CC[C@H](C)[C@H](O)/C=C/[C@H]1CCC(=O)N1CCCCCCC(=O)O [KMN-80] the EC50 (rat EP4 receptor [1]) was 2600 ± 310 pM, the EC50 (rat EP4 receptor [2]; [19]) was 170 ± 14 pM and the “potency in the BMC ALP assay compared with parent compound 11-deoxy-8-aza-PGE1” value (rat BMCs [3]; young female rat BMCs) was “unchanged from the parent compound”.
For CCCCC[C@H](O)/C=C/[C@H]1[C@H](O)CC(=O)[C@@H]1C/C=C\CCCC(=O)O [PGE2, prostaglandin E2, reference compound], the EC50 (rat EP4 receptor [2]) was 30 ± 2 pM, the “Oil Red O staining (adipocyte formation)” value (rat BMCs [4]) was “no significant change” and the “number of TRAP positive cells in the absence of exogenous M-CSF and RANKL” value (rat BMCs [5]) was “none was observed”. The “number of TRAP-positive cells” value (rat BMCs [5]) was “significantly increased numbers of TRAP-positive cells”, the total cell number (rat BMCs [6]) was “no significant differences” and the ALP positive area (rat BMCs [7]) was “increase the ALP positive area”.
For CCCCCC(O)C=CC1CCC(=O)N1CCCCCCC(=O)O (stereo not shown) [11-deoxy-8-aza-PGE1, reference compound], the EC50 (rat EP4 receptor [1]) was 2600 ± 620 pM and the EC50 (rat EP4 receptor [2]; [19]) was 160 ± 49 pM.
With CCCC1([C@H](O)C/C=C/[C@H]2[C@H](O)CC(=O)[C@@H]2CCCCCCC(=O)OC)CCC1 [butaprost, reference compound] the “change in ALP activity over vehicle treated cultures” value (rat BMCs [3]) was “no change in ALP activity”.
CCCCC[C@H](O)/C=C/[C@H]1CC(F)(F)C(=O)N1CCCCCCC(=O)O [KMN-165] gave an EC50 (rat EP4 receptor [1]) of 300 ± 25 pM and an EC50 (rat EP4 receptor [2]; [19]) of 30 ± 7 pM.
For CCCCC[C@H](O)/C=C/[C@H]1CCC(=O)[C@@H]1C/C=C\CCCC(=O)O [11-deoxy-PGE2, reference compound], the EC50 (rat EP4 receptor [1]) was 1100 ± 160 pM.
With CS(=O)(=O)NC(=O)CCC/C=C\C[C@H]1C(=O)C[C@@H](O)[C@@H]1/C=C/[C@@H](O)COc1ccccc1 [sulprostone, reference compound] the “change in ALP activity over vehicle treated cultures” value (rat BMCs [3]) was “no change in ALP activity”.
Molecule CCCCC[C@H](O)/C=C/[C@H]1[C@H](O)CC(=O)[C@@H]1CCCCCCC(=O)O [PGE1, prostaglandin E1] has an EC50 (rat EP2 receptor [8]) of 79500 ± 9100 pM and an EC50 (rat EP2 receptor [9]) of 4500 ± 460 pM.
For CCC#CC[C@H](C)[C@H](O)/C=C/[C@H]1CC(F)(F)C(=O)N1CCCCCCC(=O)O [KMN-159], the EC50 (rat EP4 receptor [1]) was 500 ± 80 pM, the RANKL expression (rat BMCs [10]; all timepoints tested, versus vehicle) was “significantly increased expression” and the “Runx2 mRNA increase in expression” value (rat BMCs [10]; day 5) was ~ 2 x. For the same molecule, the Runx2 expression (rat BMCs [10]; days 19 and 25, versus vehicle) was “significantly increased”, the osteocalcin gene expression (rat BMCs [10]; later days, versus vehicle) was “increased with both, time in culture and KMN-159 treatment” and the “ALP mRNA expression” value (rat BMCs [10]; versus vehicle) was “increased”. For the same molecule, the OPG expression (rat BMCs [10]; versus vehicle) was “either unchanged or decreased”, the “collagen type IαI expression” value (rat BMCs [10]; versus vehicle) was “further increased” and the EC50 (rat EP4 receptor [2]; [19]) was 30 ± 3 pM. The “Oil Red O staining (adipocyte formation)” value (rat BMCs [4]) was “no significant change”, the bacterial cytotoxicity (bacterial) was “negative” and the “half life - plasma” value (Half-life in rat plasma) was >2 h. The “intrinsic clearance - hepatocytes” value [11] was <8.2 μL/min/10^6 cells, the “half life - hepatocytes” value ([11]; 0.7 million viable cells/mL, 37°C) was >2 h and the “number of TRAP positive cells in the absence of exogenous M-CSF and RANKL” value (rat BMCs [5]) was “none was observed”. The “number of TRAP-positive cells” value (rat BMCs [5]) was “significantly increased numbers of TRAP-positive cells”, the “binding to the non-EP prostanoids receptors” value [12] was “no detectable binding” and the “increase in ALP activity compared to vehicle treated cells” value (rat BMCs [3]; 1μM, 10 minutes exposure then compound removed, ALP day 9) was “approximately 3 fold”. For the same molecule, the “induction of ALP as percent of the maximum reached between 30 and 60 minutes of exposure” value (rat BMCs [3]; 1μM, 10 minutes exposure, ALP measured 9 days later) was “approximately 75%”, the “increase in potency in the BMCs compared to 11-deoxy-8-aza-PGE1” value (rat BMCs [3]; young female rat BMCs, ALP EC50) was “approximately 40 fold” and the recovery ([13]; in aqueous solution and upon sterilization by autoclaving or gamma irradiation, data not shown) was “higher than 90%”. For the same molecule, the “degradation of crystalline solid” value ([13]; storage at room temperature for over two years) was “no measurable degradation”, the Ki (human EP4) was 380 pM and the Ames fluctuation [14] was “negative”. For the same molecule, the “half life - blood” value (Half-life in rat blood) was >2 h, the “overt toxicity in cells” value (cells) was “no overt toxicity” and the “mineralized area detected by von Kossa staining” value (rat BMCs [15]) was “increase in mineralized area”. For the same molecule, the total cell number (rat BMCs [6]) was “no significant differences”, the ALP positive area (rat BMCs [7]) was “increase the ALP positive area” and the “cytochrome P450 inhibition” value (cytochrome P450) was “negative”. For the same molecule, the micronucleus formation [16] was “negative”, the Ki (human EP3) was 258000 pM and the protein binding [17] was 53.8 ± 3.5%. For the same molecule, the “area under the curve (extrapolated to infinity)” value [18] was 21.8 ± 5.55 ng·h/mL, the “in vivo clearance rate” value [18] was 0.398 ± 0.0992 mL/min/kg and the “mean residence time last” value [18] was 8.3 ± 1.0 min. For the same molecule, the “steady state volume of distribution” value [18] was 3.41 ± 1.15 L/kg and the clearance ([18]; Table 3) was 398 ± 99.2 mL/min/kg.

Reference: article PMC7416767 (Gene, 2020)
